Measured values: paper PMC4180826 (Scientific Reports, 2014)

What was measured:
[1] = biological target: probe 1 (terpyridine-Fe (II) complex of the Gd (III)-DOTA peptide 1, a modified substance P); test: T1 relaxation rate
[2] = biological target: probe 1 (terpyridine-Fe (II) complex of the Gd (III)-DOTA peptide 1, a modified substance P); test: other fluorescence titration
[3] = biological target: probe 1 (terpyridine-Fe (II) complex of the Gd (III)-DOTA peptide 1, a modified substance P); test: fluorescence polarisation
[4] = Relaxivity r1, 0.5 T MR system; type: physicochemical; conditions: TBS pH 7.4, 50.0 mM Tris, 50.0 mM NaCl, 37 °C, 1-100 μM, inversion recovery, slope of 1/T1 versus concentration
[5] = Transmission electron microscopy, aggregation and disaggregation; type: physicochemical
How it was run: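 Droplets of the peptide, the test compound, or the test compound bound to NK1R at 1:1 molar ratio were placed on carbon-coated holey grids. The NK1R sample alone was negatively stained with sodium phosphotungstate and dried at room temperature for 12 h before TEM imaging.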

[6] = Fe; type: binding; conditions: until molar ratio Fe (II) to peptide 1 of 1:1; peptide 1 10.0 μM; TBS pH 7.4
[7] = "under the same conditions"; cited from earlier work

Molecule: neurokinin-1 receptor (NK1R), recombinant
- stoichiometry N [1]: 1 probe 1:NK1R
- fold increase of the fluorescence intensity of probe 1 at 610 nm [2]: 3 fold
- Kd [3]: 2300 nM

Molecule: MLGFFQQPKPRKKKKKK(Tpy)K(Tpy)KK(Dye)DOTA [peptide 1]
- relaxivity r1 [4]: 11.8 mM⁻¹ s⁻¹
- length (TEM) ([5]; nanofibers, peptide 1 alone, 10.0 μM in TBS pH 7.4): several hundred nm
- diameter (TEM) ([5]; threadlike network of nanofibers, peptide 1 alone, 10.0 μM in TBS pH 7.4): approximately 3.5 nm
- fluorescence at 610 nm upon addition of Fe (II) ions [6]: decreased

Molecule: O=C([O-])CN(CCN(CC(=O)[O-])CC(=O)O)CCN(CC(=O)[O-])CC(=O)O.[Gd+3] [Gd-(DTPA)]
- relaxivity r1, clinical contrast agents [7]: 4.6 mM⁻¹ s⁻¹

Molecule: CC(O)CN1CCN(CC(=O)[O-])CCN(CC(=O)[O-])CCN(CC(=O)[O-])CC1.[Gd+3] (stereo not shown) [Gd-(HP-DO3A)]
- relaxivity r1, clinical contrast agents [7]: 4.3 mM⁻¹ s⁻¹

B1: NK1R: recombinant NK1R (TACR1) expressed in Rosetta (DE3), purified using nickel affinity chromatography (protein)
chain: MDNVLPVDSDLSPNISTNTSEPNQFVQPAWQIVLWAAAYTVIVVTSVVGNVVVMWIILAHKRMRTVTNYFLVNLAFAEASMAAFNTVVNFTYAVHNEWYYGLFYCKFHNFFPIAAVFASIYSMTAVAFDRYMAIIHPLQPRLSATATKVVICVIWVLALLLAFPQGYYSTTETMPSRVVCMIEWPEHPNKIYEKVYHICVTVLIYFLPLLVIGYAYTVVGITLWASEIPGDSSDRYHEQVSAKRKVVKMMIVVVCTFAICWLPFHIFFLLPYINPDLYLKKFIQQVYLAIMWLAMSSTMYNPIIYCCLNDRFRLGFKHAFRCCPFISAGDYEGLEMKSTRYLQTQGSVYKVSRLETTISTVVGAHEEEPEDGPKATPSSLDLTSNCSSRSDSKTMTESFSFSSNVLS
- diameter (TEM) ([5]; NK1R multimers, 1.0 μM, stained with sodium phosphotungstate 2.0 wt%, TBS pH 7.4): approximately 3.8 nm
